pIC50, pKi: −log10 of the molar value. Blank lines part the entries; values can stand above or below the molecule they belong to.
Assays:
[1] = molecular target: T1, Sodium channel protein type 9 subunit alpha (Homo sapiens, UniProt Q15858); assay: Inhibition of human Nav 1.7 channel by electrophysiology
Target sequence in this assay (Q15858 whole entry): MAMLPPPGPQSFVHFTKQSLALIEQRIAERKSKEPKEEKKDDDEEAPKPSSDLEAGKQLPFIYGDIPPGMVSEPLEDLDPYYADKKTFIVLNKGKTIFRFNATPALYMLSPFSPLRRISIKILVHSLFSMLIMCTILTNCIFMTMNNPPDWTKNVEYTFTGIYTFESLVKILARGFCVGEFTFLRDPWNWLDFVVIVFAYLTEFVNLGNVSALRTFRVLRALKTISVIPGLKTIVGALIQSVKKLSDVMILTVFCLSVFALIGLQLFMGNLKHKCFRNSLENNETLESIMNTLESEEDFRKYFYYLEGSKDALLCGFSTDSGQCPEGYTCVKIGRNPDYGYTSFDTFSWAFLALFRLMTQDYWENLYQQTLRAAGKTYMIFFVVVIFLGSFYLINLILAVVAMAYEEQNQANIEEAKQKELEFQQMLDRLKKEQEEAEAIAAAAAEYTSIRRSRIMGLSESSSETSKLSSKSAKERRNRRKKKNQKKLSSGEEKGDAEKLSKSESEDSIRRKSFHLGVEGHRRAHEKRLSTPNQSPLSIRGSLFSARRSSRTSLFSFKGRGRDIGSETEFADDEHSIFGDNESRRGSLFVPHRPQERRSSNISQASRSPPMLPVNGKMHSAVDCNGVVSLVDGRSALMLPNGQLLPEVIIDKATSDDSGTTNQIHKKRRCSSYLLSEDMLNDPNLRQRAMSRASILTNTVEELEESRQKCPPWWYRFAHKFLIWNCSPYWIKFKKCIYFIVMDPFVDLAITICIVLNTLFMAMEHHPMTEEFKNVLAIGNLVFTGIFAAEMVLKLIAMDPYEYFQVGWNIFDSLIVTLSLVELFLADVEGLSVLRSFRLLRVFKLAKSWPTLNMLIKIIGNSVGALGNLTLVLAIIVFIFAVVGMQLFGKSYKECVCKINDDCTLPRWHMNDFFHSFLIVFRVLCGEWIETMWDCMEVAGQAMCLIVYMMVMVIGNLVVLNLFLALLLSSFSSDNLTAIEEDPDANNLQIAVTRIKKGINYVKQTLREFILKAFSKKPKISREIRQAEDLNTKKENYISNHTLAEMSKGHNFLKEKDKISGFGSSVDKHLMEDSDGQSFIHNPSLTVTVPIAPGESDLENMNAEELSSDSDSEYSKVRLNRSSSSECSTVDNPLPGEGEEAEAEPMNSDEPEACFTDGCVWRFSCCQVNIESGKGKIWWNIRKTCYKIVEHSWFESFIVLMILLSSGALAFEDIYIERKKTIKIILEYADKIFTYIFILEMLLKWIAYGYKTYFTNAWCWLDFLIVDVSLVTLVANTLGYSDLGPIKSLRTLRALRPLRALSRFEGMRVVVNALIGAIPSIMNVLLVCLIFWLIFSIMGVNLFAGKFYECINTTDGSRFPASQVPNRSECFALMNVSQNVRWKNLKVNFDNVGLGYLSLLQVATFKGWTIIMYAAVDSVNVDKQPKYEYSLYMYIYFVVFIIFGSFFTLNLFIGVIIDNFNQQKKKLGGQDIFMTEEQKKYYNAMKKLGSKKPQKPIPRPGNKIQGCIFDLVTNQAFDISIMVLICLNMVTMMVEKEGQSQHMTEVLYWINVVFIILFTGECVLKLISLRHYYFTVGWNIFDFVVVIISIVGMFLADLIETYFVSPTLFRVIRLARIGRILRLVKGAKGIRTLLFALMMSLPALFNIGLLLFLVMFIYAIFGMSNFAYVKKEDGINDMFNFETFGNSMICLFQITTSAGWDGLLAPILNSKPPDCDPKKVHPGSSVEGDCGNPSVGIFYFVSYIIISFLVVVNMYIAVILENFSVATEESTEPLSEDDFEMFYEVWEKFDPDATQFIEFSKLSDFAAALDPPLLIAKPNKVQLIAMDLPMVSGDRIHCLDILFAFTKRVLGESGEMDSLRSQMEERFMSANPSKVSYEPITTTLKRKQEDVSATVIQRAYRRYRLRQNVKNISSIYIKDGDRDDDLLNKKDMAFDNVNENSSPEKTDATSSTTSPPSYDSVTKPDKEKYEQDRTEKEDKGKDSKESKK

[2] = Clearance in rat plasma at 1 mg/kg, ip; format: ADME, organism-based; design: dose 1 mg/kg, route intraperitoneal
[3] = molecular target: T1, Sodium channel protein type 9 subunit alpha; assay: Inhibition of human Nav 1.7 channel by voltage-ion-probe-reader
Procedure, shortened: (§1)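 Functional membrane-potential FRET assay on voltage-gated hNav1.7, read on a voltage-ion-probe reader (VIPR). Results given as IC50 or as percent inhibition at 10 μM.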
Target sequence in this assay (Q15858 whole entry): as above

hERG (KCNH2) = hERG (KCNH2) (Homo sapiens, UniProt Q12809); assay: Displacement of [35S][…] from human ERG channel at 10 uM
Chain of hERG (KCNH2) (Q12809 whole entry): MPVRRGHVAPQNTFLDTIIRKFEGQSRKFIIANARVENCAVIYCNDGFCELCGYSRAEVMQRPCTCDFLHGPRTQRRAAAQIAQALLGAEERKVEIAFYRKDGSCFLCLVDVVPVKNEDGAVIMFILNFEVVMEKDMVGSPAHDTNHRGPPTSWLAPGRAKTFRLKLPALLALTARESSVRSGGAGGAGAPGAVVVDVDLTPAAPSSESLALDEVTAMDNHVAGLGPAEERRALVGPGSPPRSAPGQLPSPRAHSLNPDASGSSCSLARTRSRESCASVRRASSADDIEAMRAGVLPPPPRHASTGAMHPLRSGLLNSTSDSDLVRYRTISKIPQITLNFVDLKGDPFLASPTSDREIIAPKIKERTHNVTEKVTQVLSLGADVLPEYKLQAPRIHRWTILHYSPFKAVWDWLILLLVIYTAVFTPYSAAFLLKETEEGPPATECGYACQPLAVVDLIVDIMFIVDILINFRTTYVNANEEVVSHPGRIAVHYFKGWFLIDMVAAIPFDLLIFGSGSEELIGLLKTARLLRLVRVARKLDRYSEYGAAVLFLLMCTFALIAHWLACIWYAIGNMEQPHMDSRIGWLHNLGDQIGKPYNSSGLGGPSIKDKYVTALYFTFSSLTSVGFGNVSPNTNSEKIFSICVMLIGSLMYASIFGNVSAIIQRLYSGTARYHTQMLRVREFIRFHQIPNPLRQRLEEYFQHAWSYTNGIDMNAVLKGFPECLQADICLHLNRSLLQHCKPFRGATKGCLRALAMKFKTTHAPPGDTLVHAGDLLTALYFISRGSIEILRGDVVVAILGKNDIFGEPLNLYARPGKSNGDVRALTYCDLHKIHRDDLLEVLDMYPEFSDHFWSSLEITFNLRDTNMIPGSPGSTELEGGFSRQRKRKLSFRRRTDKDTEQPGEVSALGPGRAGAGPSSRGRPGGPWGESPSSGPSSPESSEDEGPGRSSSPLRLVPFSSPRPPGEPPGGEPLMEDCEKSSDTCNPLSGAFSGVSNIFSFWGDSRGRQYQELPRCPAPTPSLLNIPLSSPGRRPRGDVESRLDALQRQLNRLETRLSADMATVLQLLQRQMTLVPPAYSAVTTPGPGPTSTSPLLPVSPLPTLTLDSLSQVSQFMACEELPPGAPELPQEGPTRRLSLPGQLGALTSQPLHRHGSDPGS
Procedure, shortened: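 hERG binding assay measuring displacement of 35S-labeled MK-0499, a known hERG blocker. Test compound at 10 μM; result expressed as percent inhibition of binding.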

Rattus norvegicus [4] = assay: Antiallodynic activity in rat spinal nerve ligation model of neuropathic pain assessed as reversal of allodynia at 10 mg/kg, po after 2 hrs; format: functional
Procedure, shortened: (§2)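 Rat spinal nerve ligation (Chung) neuropathic pain model; compound given orally as a single dose (10 or 30 mg/kg). Allodynia reversal read at 2 h and 4 h after dosing, expressed as percent reversal.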

Rattus norvegicus [5] = assay: Antiallodynic activity in rat spinal nerve ligation model of neuropathic pain assessed as reversal of allodynia at 10 mg/kg, po after 4 hrs; format: functional; procedure, shortened: as §2
Cytochrome P450 3A4 = Cytochrome P450 3A4 (Homo sapiens, UniProt P08684); assay: Inhibition of CYP3A4; format: ADME
Chain of Cytochrome P450 3A4 (P08684 whole entry): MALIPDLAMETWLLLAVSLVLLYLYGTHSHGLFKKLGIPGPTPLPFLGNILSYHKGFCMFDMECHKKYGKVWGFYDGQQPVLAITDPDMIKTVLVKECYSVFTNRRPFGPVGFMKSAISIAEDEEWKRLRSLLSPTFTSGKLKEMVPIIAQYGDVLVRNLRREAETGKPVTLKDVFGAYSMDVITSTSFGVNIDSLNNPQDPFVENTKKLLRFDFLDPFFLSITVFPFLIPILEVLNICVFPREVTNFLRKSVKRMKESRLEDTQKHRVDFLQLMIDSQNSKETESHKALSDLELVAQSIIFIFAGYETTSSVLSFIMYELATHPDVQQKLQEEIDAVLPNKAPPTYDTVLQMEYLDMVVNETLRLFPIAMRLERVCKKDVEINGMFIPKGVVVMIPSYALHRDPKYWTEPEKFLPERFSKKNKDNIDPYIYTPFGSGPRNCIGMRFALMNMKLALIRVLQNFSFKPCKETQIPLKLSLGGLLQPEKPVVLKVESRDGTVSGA

Cytochrome P450 2C9 = Cytochrome P450 2C9 (Homo sapiens, UniProt P11712); assay: Inhibition of CYP2C9; format: ADME
Chain of Cytochrome P450 2C9 (P11712 whole entry): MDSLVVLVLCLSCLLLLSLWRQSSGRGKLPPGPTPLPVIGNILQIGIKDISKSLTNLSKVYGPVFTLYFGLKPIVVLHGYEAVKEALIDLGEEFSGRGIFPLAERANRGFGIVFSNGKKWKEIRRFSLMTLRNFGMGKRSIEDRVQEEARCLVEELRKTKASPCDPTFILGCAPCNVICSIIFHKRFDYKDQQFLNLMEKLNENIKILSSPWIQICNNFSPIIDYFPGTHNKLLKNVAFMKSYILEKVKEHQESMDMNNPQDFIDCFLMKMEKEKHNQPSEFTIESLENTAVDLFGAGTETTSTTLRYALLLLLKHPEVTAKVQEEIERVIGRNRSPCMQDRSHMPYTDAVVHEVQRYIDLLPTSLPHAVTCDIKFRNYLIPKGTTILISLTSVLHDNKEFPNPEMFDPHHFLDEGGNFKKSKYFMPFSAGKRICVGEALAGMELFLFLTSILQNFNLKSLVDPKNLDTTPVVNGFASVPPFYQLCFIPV

Cytochrome P450 2D6 = Cytochrome P450 2D6 (Homo sapiens, UniProt P10635); assay: Inhibition of CYP2D6; format: ADME
Chain of Cytochrome P450 2D6 (P10635 whole entry): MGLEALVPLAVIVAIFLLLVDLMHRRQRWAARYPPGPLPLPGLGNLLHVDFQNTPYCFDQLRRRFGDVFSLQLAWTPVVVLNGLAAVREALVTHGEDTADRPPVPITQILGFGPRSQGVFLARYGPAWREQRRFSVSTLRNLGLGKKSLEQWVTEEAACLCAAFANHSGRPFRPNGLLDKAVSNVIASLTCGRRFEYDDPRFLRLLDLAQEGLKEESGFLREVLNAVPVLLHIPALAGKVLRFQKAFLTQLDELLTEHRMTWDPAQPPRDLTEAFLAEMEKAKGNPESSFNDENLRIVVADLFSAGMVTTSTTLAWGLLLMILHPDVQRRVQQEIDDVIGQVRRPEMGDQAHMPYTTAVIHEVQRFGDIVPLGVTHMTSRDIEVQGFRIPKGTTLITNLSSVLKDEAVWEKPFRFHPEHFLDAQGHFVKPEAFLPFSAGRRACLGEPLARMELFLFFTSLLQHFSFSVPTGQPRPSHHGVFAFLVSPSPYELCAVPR

[6] = molecular target: T2, Nuclear receptor subfamily 1 group I member 2 (Homo sapiens, UniProt O75469); assay: Induction of human PXR by induction assay
T2 sequence (O75469 whole entry): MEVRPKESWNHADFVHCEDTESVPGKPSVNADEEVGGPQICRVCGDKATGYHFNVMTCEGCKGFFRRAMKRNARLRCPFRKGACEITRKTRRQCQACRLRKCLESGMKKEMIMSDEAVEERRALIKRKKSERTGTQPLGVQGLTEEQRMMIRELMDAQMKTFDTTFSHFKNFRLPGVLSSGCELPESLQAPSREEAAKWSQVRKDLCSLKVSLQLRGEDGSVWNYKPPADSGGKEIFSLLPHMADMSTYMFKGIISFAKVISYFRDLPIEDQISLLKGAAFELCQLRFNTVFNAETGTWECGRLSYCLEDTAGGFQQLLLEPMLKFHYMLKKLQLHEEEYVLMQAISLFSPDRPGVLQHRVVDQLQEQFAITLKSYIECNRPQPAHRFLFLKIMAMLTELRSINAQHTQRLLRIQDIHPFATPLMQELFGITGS

[7] = Half life in rat; format: ADME, organism-based; settings: in vivo
[8] = Volume of distribution in rat; format: ADME, organism-based; settings: in vivo
[9] = Oral bioavailability in rat; format: ADME, organism-based; settings: in vivo
Rattus norvegicus [10] = organism: Rattus norvegicus; assay: Plasma clearance in rat; format: ADME, organism-based; settings: in vivo
[11] = Half life in dog; format: ADME, organism-based, Canis lupus familiaris; settings: in vivo
[12] = Volume of distribution in dog; format: ADME, organism-based, Canis lupus familiaris; settings: in vivo
[13] = Oral bioavailability dog; format: ADME, organism-based, Canis lupus familiaris; settings: in vivo
Canis familiaris = organism: Canis familiaris; assay: Plasma clearance in dog; format: ADME, organism-based, Canis lupus familiaris; settings: in vivo
Rattus norvegicus [14] = assay: Antiallodynic activity in rat spinal nerve ligation model of neuropathic pain assessed as reversal of mechanical allodynia at 3 mg/kg, po bid for 2 days measured after 2 hrs post final dose; format: functional
Procedure, shortened: (§3)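 Rat spinal nerve ligation (Chung) model; oral dosing at 3 mg/kg bid for 2 days. Reversal of mechanical allodynia read at 2 h and 4 h, expressed as percent reversal; significance given as p values.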

Rattus norvegicus [15] = assay: Antiallodynic activity in rat spinal nerve ligation model of neuropathic pain assessed as reversal of mechanical allodynia at 3 mg/kg, po bid for 2 days measured after 4 hrs post final dose; format: functional; procedure, shortened: as §3
Rattus norvegicus [16] = assay: Antiallodynic activity in rat spinal nerve ligation model of neuropathic pain assessed as reversal of allodynia at 30 mg/kg, po after 2 hrs; format: functional; procedure, shortened: as §2
Rattus norvegicus [17] = assay: Antiallodynic activity in rat spinal nerve ligation model of neuropathic pain assessed as reversal of allodynia at 30 mg/kg, po after 4 hrs; format: functional; procedure, shortened: as §2
Mus musculus = assay: Anticonvulsant activity in mouse assessed as protection against maximal electric shock-induced tonic seizures at 10 mg/kg, po after 4 hrs; format: functional
Procedure, shortened: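 Mouse maximal electroshock (MES) seizure model. Oral dose 10 mg/kg, given 4 h before the shock. Read-out is protection from tonic seizures, expressed as percent.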

Rattus norvegicus [18] = assay: Neurotoxicity in rat assessed as effect on motor coordination by measuring reduced latency at 30 mg/kg, po by rotarod test; format: toxicity, organism-based; design: dose 30 mg/kg, route oral; settings: in vivo
Procedure, shortened: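 Rat rotarod test of motor coordination after oral dosing (30 or 100 mg/kg). Read-out is latency on the rotarod.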

Liver microsomes [19] = assay: Metabolic stability in human liver microsomes after 60 mins; format: functional; settings: Microsome
Procedure, shortened: (§4)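 Compound incubated for 60 min with liver microsomal preparations. Conversion to the carboxylic acid metabolite formed by carboxamide hydrolysis was followed.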

Liver = assay: Metabolic stability in dog liver microsomes after 60 mins; format: functional; settings: Canis lupus familiaris, Microsome; procedure, shortened: as §4
Macaca mulatta = organism: Macaca mulatta; assay: Metabolic stability in monkey liver microsomes after 60 mins; format: functional; settings: Microsome; procedure, shortened: as §4
Liver microsomes [20] = assay: Metabolic stability in rat liver microsomes after 60 mins; format: functional; settings: Microsome; procedure, shortened: as §4
[21] = molecular target: T1, Sodium channel protein type 9 subunit alpha; assay: Inhibition of human Nav 1.7 channel at 10 uM by voltage-ion-probe-reader; procedure, shortened: as §1
Target sequence in this assay (Q15858 whole entry, looked up): as the sequence (Q15858 whole entry) above

Compound: NC(=O)n1ccc(-c2cccc(-c3ccccc3Cl)c2)n1
- pKi [1]: 7.74
- CL/F [2]: 7.38 L/h/kg

Compound: CC(C)(C)c1cc(C(N)=O)nn1-c1cccc(-c2ccccc2OC(F)(F)F)c1
- pIC50 [3]: 5.86

Compound: Cc1cc(C(N)=O)nn1-c1ccc(F)c(-c2ccccc2OC(F)(F)F)c1
- pIC50 [3]: 6.79
- inhibition at 10 µM (hERG (KCNH2)): 66%

Compound: NC(=O)c1nc(-c2cccc(-c3ccccc3OC(F)(F)F)c2)cs1
- pKi [1]: 7.82

Compound: Cc1cc(C(N)=O)nn1-c1cccc(-c2cc(F)ccc2C(F)(F)F)c1
- pIC50 [3]: 6.39
- inhibition at 10 µM (hERG (KCNH2)): 41%

Compound: Cc1cc(C(N)=O)nn1-c1cccc(-c2cccc(F)c2C(F)(F)F)c1
- pIC50 [3]: 6.11
- inhibition at 10 µM (hERG (KCNH2)): 73%

Compound: Cc1cc(C(N)=O)nn1-c1cccc(-c2ccccc2Oc2ccccc2)c1
- pIC50 [3]: 6.06
- inhibition at 10 µM (hERG (KCNH2)): 13%

Compound: NC(=O)c1cc(-c2cccc(-c3ccccc3OC(F)(F)F)c2)n[nH]1
- pIC50 [3]: 6.29
- inhibition at 10 µM (hERG (KCNH2)): 94%

Compound: NC(=O)c1cc(N)n(-c2cccc(-c3ccccc3OC(F)(F)F)c2)n1
- pIC50 [3]: 6.95
- inhibition at 10 µM (hERG (KCNH2)): 44%

Compound: Cc1cc(C(N)=O)nn1-c1cccc(-c2c(C(F)(F)F)cccc2C(F)(F)F)c1
- pIC50 [3]: 7.39
- inhibition at 10 µM (hERG (KCNH2)): 67%
- Activity (Rattus norvegicus [4]): 16%
- Activity (Rattus norvegicus [5]): 6%

Compound: Cc1cc(C(N)=O)nn1-c1cccc(-c2ccccc2OCC(F)(F)F)c1
- pIC50 [3]: 6.73
- inhibition at 10 µM (hERG (KCNH2)): 43%
- Activity (Rattus norvegicus [4]): 18%
- Activity (Rattus norvegicus [5]): 4%

Now from value to molecule, other results behind:

- pKi [1]: 7.89
Compound: NC(=O)n1ccc(-c2ccc(Oc3ccc(Cl)cc3F)cc2)n1

- pIC50 [3]: 6.65
Compound: Cc1cc(C(N)=O)nn1-c1cc(-c2ccccc2OC(F)(F)F)ccc1F
- inhibition at 10 µM (hERG (KCNH2)): 62%
- Activity (Rattus norvegicus [4]): 17%
- Activity (Rattus norvegicus [5]): 8%

- pIC50 [3]: 6.79
Compound: Cc1cc(C(N)=O)nn1-c1cccc(-c2ccccc2C(F)(F)F)c1
- inhibition at 10 µM (hERG (KCNH2)): 68%
- Activity (Rattus norvegicus [4]): 14%
- Activity (Rattus norvegicus [5]): 19%

- pIC50 [3]: 6.37
- pIC50 (Cytochrome P450 3A4): < 4.00
- pIC50 (Cytochrome P450 2C9): 5.05
- pIC50 (Cytochrome P450 2D6): < 4.00
- pIC50 [6]: < 4.60
- half-life [7]: 2 h
- Vd [8]: 3.1 L/kg
- bioavailability [9]: 55%
- clearance (Rattus norvegicus [10]): 0.66 L/h/kg
- half-life [11]: 1.4 h
- Vd [12]: 1.43 L/kg
- bioavailability [13]: 50%
- clearance (Canis familiaris): 0.96 L/h/kg
Compound: Cc1cc(C(N)=O)nn1-c1cccc(-c2ccc(C(F)(F)F)cc2C(F)(F)F)c1
- inhibition at 10 µM (hERG (KCNH2)): 53%
- Activity (Rattus norvegicus [4]): 35%
- Activity (Rattus norvegicus [5]): 32%
- Activity (Rattus norvegicus [14]): 80%
- Activity (Rattus norvegicus [15]): 87%
- Activity (Rattus norvegicus [16]): 69%
- Activity (Rattus norvegicus [17]): 55%
- Activity (Mus musculus): 90%
- Activity (Rattus norvegicus [18]): Not Active
- Stability (Liver microsomes [19]): Stable
- Stability (Liver): Stable
- Stability (Macaca mulatta): Stable
- Stability (Liver microsomes [20]): Unstable

- pIC50 [3]: 6.61
Compound: Cc1cc(C(N)=O)nn1-c1cccc(-c2ccc(Cl)cc2C(F)(F)F)c1
- inhibition at 10 µM (hERG (KCNH2)): 45%
- Activity (Rattus norvegicus [4]): 8%
- Activity (Rattus norvegicus [5]): 0%

- pIC50 [3]: 6.65
Compound: Cc1cc(C(N)=O)nn1-c1cccc(-c2ccccc2OC(F)(F)F)c1
- inhibition at 10 µM (hERG (KCNH2)): 6%
- Activity (Rattus norvegicus [4]): 33%
- Activity (Rattus norvegicus [5]): 11%

- pIC50 [3]: 7.15
Compound: Cc1cc(C(N)=O)nn1-c1cccc(-c2c(F)cccc2C(F)(F)F)c1
- inhibition at 10 µM (hERG (KCNH2)): 74%
- Activity (Rattus norvegicus [4]): 12%
- Activity (Rattus norvegicus [5]): 2%

- pIC50 [3]: 7.19
Compound: NC(=O)c1ccn(-c2cccc(-c3ccccc3OC(F)(F)F)c2)n1
- inhibition at 10 µM (hERG (KCNH2)): 51%

- pIC50 [3]: 6.89
Compound: Cc1cc(C(N)=O)nn1-c1cccc(-c2ccccc2OCC(F)(F)C(F)(F)F)c1
- inhibition at 10 µM (hERG (KCNH2)): 49%
- Activity (Rattus norvegicus [4]): 15%
- Activity (Rattus norvegicus [5]): 9%

- inhibition [21]: 17%
Compound: Cc1cc(C(N)=O)nn1-c1cccc(-c2cc(C(F)(F)F)cc(C(F)(F)F)c2)c1

- pKi [1]: 6.95
- CL/F [2]: 7.5 L/h/kg
Compound: NC(=O)n1ccc(-c2ccc(-c3ccccc3Cl)cc2)n1

- pIC50 [3]: 6.13
Compound: Cc1cc(C(N)=O)nn1-c1cccc(-c2ccccc2Cl)c1
- inhibition at 10 µM (hERG (KCNH2)): 8%

- pIC50 [3]: 6.57
- pIC50 (Cytochrome P450 3A4): 4.29
- pIC50 (Cytochrome P450 2C9): 5.59
- pIC50 (Cytochrome P450 2D6): 4.48
Compound: Cc1cc(C(N)=O)nn1-c1cccc(-c2cc(C(F)(F)F)ccc2C(F)(F)F)c1
- inhibition at 10 µM (hERG (KCNH2)): 51%
- Activity (Rattus norvegicus [4]): 39%
- Activity (Rattus norvegicus [5]): 35%

- pIC50 [3]: 6.43
Compound: Cc1cc(C(N)=O)nn1-c1ccc(OC(F)(F)F)c(-c2ccccc2OC(F)(F)F)c1
- inhibition at 10 µM (hERG (KCNH2)): 77%
